In ChEMBL document CHEMBL2010740, “Synthesis and evaluation of 2-amido-3-carboxamide thiophene CB₂ receptor agonists for pain management” (Bioorg Med Chem Lett, 2012):

Assays:
Cannabinoid receptor 2 [1] = molecular target: T1, Cannabinoid receptor 2 (Rattus norvegicus, UniProt Q9QZN9); test: Displacement of [3H]CP-55940 from rat recombinant CB2 receptor expressed in HEK293 cells after 90 mins; type: cell-based
T1 sequence (Q9QZN9 whole entry): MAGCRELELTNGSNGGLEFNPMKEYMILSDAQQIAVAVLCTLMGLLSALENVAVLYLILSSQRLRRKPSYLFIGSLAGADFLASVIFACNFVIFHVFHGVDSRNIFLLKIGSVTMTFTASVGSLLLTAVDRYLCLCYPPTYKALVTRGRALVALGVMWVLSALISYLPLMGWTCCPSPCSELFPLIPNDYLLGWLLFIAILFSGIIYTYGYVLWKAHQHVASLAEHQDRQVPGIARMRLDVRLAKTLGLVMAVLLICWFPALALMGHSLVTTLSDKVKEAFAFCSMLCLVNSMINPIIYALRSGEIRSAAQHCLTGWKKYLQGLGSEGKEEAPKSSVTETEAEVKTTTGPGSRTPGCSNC
How it was run: (§1)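 Competitive binding: [³H]CP-55,940 displaced from membranes of HEK 293 cells stably transfected with human or rat CB₂, or CHO cells stably transfected with human or rat CB₁. Reported as pKi. Determinations >2 (duplicate of duplicate).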

Cannabinoid receptor 2 [2] = molecular target: T2, Cannabinoid receptor 2 (Homo sapiens, UniProt P34972); test: Agonist activity at human recombinant CB2 receptor expressed in HEK293 cells assessed as inhibition of forskolin-induced cAMP production after 20 mins by ELISA; type: functional, cell-based
How it was run: (§2)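 cAMP assay in HEK 293 cells stably expressing the relevant CB receptor, with a fixed concentration of forskolin. cAMP was quantified by ELISA. Activation is given as percent of the CP-55,940 control response.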

Cannabinoid receptor 2 [3] = molecular target: T2, Cannabinoid receptor 2; test: Agonist activity at human recombinant CB2 receptor expressed in HEK293 cells co-expressing chimeric Gaq/o protein by FLIPR assay; type: functional, cell-based
How it was run: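 FLIPR functional assay in HEK 293 cells stably co-expressing chimeric Gαq/o protein and the CB receptor. Net peak evoked response was compared with the peak response to CP-55,940.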

Cannabinoid receptor 2 [4] = molecular target: T2, Cannabinoid receptor 2; test: Displacement of [3H]CP-55940 from human recombinant CB2 receptor expressed in HEK293 cells after 90 mins; type: cell-based; how it was run: as §1
Cannabinoid receptor 1 [5] = molecular target: Cannabinoid receptor 1 (Homo sapiens, UniProt P21554); test: Displacement of [3H]CP-55940 from human recombinant CB1 receptor expressed in CHO cells after 90 mins; type: cell-based; how it was run: as §1
Cannabinoid receptor 1 [6] = molecular target: Cannabinoid receptor 1 (Rattus norvegicus, UniProt P20272); test: Displacement of [3H]CP-55940 from rat recombinant CB1 receptor expressed in CHO cells after 90 mins; type: cell-based; how it was run: as §1
[7] = Plasma protein binding in rat; type: ADME, cell-free; details: read-out: PPB (converted)
[8] = Plasma protein binding in human; type: ADME, cell-free; details: read-out: PPB (converted)
Cannabinoid receptor 2 [9] = molecular target: T1, Cannabinoid receptor 2; test: Agonist activity at rat recombinant CB2 receptor expressed in HEK293 cells assessed as inhibition of forskolin-induced cAMP production after 20 mins by ELISA; type: functional, cell-based; how it was run: as §2

T2 sequence (P34972 whole entry): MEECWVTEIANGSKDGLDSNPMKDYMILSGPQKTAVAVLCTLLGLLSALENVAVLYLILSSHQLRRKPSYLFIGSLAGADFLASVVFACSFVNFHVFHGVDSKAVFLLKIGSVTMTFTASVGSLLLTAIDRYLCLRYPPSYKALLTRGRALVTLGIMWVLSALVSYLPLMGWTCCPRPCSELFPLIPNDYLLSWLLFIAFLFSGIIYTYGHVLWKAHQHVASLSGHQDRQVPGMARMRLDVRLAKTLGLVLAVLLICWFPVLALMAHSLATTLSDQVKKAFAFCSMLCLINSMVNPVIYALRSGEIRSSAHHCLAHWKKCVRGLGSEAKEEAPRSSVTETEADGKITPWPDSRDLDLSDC
Chain of Cannabinoid receptor 1 (Homo sapiens, UniProt P21554) (P21554 whole entry): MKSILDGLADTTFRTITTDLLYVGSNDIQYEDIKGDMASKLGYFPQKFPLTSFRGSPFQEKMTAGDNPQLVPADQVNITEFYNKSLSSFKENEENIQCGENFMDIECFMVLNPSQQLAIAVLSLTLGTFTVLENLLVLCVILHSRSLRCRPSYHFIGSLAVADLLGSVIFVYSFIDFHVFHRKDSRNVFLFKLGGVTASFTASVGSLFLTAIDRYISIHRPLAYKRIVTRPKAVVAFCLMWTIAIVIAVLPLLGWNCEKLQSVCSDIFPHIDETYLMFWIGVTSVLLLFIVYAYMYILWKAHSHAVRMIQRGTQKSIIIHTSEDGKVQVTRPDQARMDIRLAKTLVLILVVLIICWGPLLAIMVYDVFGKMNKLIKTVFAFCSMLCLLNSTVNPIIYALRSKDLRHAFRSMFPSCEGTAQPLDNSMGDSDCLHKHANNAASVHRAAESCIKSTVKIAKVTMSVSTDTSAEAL
Chain of Cannabinoid receptor 1 (Rattus norvegicus, UniProt P20272) (P20272 whole entry): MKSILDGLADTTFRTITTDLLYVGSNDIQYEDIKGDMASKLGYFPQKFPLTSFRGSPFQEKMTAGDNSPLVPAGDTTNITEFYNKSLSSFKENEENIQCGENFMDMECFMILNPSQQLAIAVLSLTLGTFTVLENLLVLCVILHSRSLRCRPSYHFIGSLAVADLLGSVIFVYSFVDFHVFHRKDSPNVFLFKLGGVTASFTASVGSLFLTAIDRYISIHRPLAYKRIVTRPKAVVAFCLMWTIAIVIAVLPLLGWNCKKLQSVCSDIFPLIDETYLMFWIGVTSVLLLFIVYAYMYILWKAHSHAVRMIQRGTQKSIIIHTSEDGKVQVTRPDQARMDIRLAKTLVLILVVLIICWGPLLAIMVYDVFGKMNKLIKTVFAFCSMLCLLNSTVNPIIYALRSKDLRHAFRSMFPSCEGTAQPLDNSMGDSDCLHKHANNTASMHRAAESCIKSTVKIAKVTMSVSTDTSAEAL

CCCNC(=O)c1c(NC(=O)C23CC4CC(CC2C4)C3)sc2c1CCCC2
Ki (Cannabinoid receptor 2 [1]): 3.55 nM | IC50 (Cannabinoid receptor 2 [2]): 9.77 nM | IC50 (Cannabinoid receptor 2 [3]): 83.2 nM | Ki (Cannabinoid receptor 2 [4]): 1.95 nM | Ki (Cannabinoid receptor 1 [5]): 1910 nM | Ki (Cannabinoid receptor 1 [6]): 46.8 nM

CCCNC(=O)c1c(NC(=O)C2CC3CCC2C3)sc2c1CCOC2 (stereo unspecified)
Ki (Cannabinoid receptor 2 [1]): 269 nM | Ki (Cannabinoid receptor 2 [4]): 105 nM | Ki (Cannabinoid receptor 1 [5]): > 10000 nM

CCCNC(=O)c1c(NC(=O)C23CC4CC(CC2C4)C3)sc2c1CCNC2
fraction unbound [7]: < 0.01 | fraction unbound [8]: < 0.01 | Ki (Cannabinoid receptor 2 [4]): > 1000 nM

CCCNC(=O)c1c(NC(=O)C23CC4CC(CC(C4)C2)C3)sc2c1CCOC2
IC50 (Cannabinoid receptor 2 [9]): > 10000 nM | Ki (Cannabinoid receptor 2 [1]): 20 nM | IC50 (Cannabinoid receptor 2 [2]): 11.2 nM | fraction unbound [7]: < 0.01 | fraction unbound [8]: < 0.01 | IC50 (Cannabinoid receptor 2 [3]): 42.7 nM | Ki (Cannabinoid receptor 2 [4]): 33.9 nM | Ki (Cannabinoid receptor 1 [5]): > 10000 nM | Ki (Cannabinoid receptor 1 [6]): 525 nM
